Assay results as given in ChEMBL document CHEMBL1629542, “Epigallocatechin gallate inactivates clinical isolates of herpes simplex virus” (Antimicrob Agents Chemother, 2008).
The source made the active and inactive calls. The calls are words filed in the database; no cut-off is given here.

Experiments:
[1] = system: Human alphaherpesvirus 2; test: Antiviral activity against Human herpesvirus 2 strain 333 infected in African green monkey vero cells assessed as log reduction in viral titer at 100 uM after 60 mins; assay type: functional
In short: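 Lab strain HSV-2 333 was grown and titrated either in CV-1 cells or in Vero cells. Virus was incubated with 100 μM EGCG for 60 min, then titrated as tenfold dilutions for 5 days at 37°C with CPE scoring. Reed-Muench TCID50 of treated versus control virus gave the titer decrease. Mean of three experiments.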

[2] = system: Human alphaherpesvirus 2; test: Antiviral activity against Human herpesvirus 2 isolate P2 infected in African green monkey CV1 cells assessed as log reduction in viral titer at 100 uM within 10 mins; assay type: functional, CV-1
In short: (§1)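 HSV-2 clinical isolates from clarified CV-1 supernatants were held with 100 μM EGCG for timed intervals, from 10 min onward. Surviving virus was titrated on CV-1 cells by 10-fold dilution and 5-day CPE scoring, with TCID50 by Reed-Muench. Values are mean ± SD, three experiments.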

[3] = system: Human alphaherpesvirus 2; test: Antiviral activity against Human herpesvirus 2 isolate P12 infected in African green monkey CV1 cells assessed as log reduction in viral titer at 100 uM within 10 mins; assay type: functional, CV-1; in short: as §1
[4] = system: Human alphaherpesvirus 2; test: Antiviral activity against Human herpesvirus 2 isolate P27 infected in African green monkey CV1 cells assessed as log reduction in viral titer at 100 uM within 10 mins; assay type: functional, CV-1
In short: (§2)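 Time course: clarified CV-1 supernatant of HSV-2 (clinical isolates or strain 333) was exposed to 100 μM EGCG for increasing times. It was then titrated by tenfold dilution on CV-1 cells, three wells per dilution, for 5 days at 37°C with CPE read-out. Reed-Muench TCID50 was compared with the untreated titer. Mean of three separate experiments.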

[5] = system: Human alphaherpesvirus 2; test: Antiviral activity against Human herpesvirus 2 isolate P47 infected in African green monkey CV1 cells assessed as log reduction in viral titer at 100 uM within 10 mins; assay type: functional, CV-1; in short: as §2
[6] = system: Human alphaherpesvirus 2; test: Antiviral activity against Human herpesvirus 2 isolate P2 infected in African green monkey CV1 cells assessed as log reduction in viral titer at 100 uM within 20 mins; assay type: functional, CV-1; in short: as §2
[7] = system: Human alphaherpesvirus 2; test: Antiviral activity against Human herpesvirus 2 isolate P11 infected in African green monkey CV1 cells assessed as log reduction in viral titer at 100 uM within 20 mins; assay type: functional, CV-1; in short: as §1
[8] = system: Human alphaherpesvirus 1; test: Antiviral activity against Human herpesvirus 1 isolate P38 infected in African green monkey vero cells assessed as log reduction in viral titer at 100 uM after 30 mins; assay type: functional
In short: (§3)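 In the time course, HSV-1 clinical isolates (clarified Vero supernatants) were exposed to 100 μM EGCG for varying times up to 60 min. Residual infectivity was then titrated on Vero cells by 5-day CPE endpoint with Reed-Muench calculation. Mean ± SD of three separate experiments.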

[9] = system: Human alphaherpesvirus 1; test: Antiviral activity against Human herpesvirus 1 isolate P32 infected in African green monkey vero cells assessed as log reduction in viral titer at 100 uM within 20 mins; assay type: functional; in short: as §3
[10] = system: Human alphaherpesvirus 1; test: Antiviral activity against Human herpesvirus 1 isolate P56 infected in African green monkey vero cells assessed as log reduction in viral titer at 100 uM within 20 mins; assay type: functional; in short: as §3
[11] = system: Human alphaherpesvirus 1; test: Antiviral activity against Human herpesvirus 1 F1 assessed as decrease in labeled gB envelope glycoprotein at 100 uM after 2 hrs by electron microscopy; assay type: functional, organism-based
In short: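 Purified HSV-1 F1 virions were treated with 100 μM EGCG for 2 h, fixed in glutaraldehyde/paraformaldehyde and LR White-embedded without osmium. Nickel-grid sections were blocked with BSA and goat serum, then labelled overnight with anti-gB or anti-gD monoclonal (1:15) and 15 nm colloidal gold. Labelled versus unlabelled particles were counted in 10 fields of 100 particles; mean ± SD.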

[12] = system: Human alphaherpesvirus 1; test: Antiviral activity against Human herpesvirus 1 isolate P38 infected in African green monkey vero cells assessed as reduction in viral titer; assay type: functional, organism-based; details: Human alphaherpesvirus 1, isolate P38, Vero
In short: (§4)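 Laboratory HSV-1 F1 or patient-swab HSV-1 isolates were prepared as clarified Vero supernatants. They were incubated 1 h with a range of EGCG concentrations in RPMI 1640/1% FCS at pH 7.4. Titres were determined on Vero cells by 5-day CPE endpoint (Reed-Muench). IC99 was read graphically as 99% titre drop from untreated; mean ± SD, three experiments.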

[13] = system: Human alphaherpesvirus 1; test: Antiviral activity against Human herpesvirus 1 isolate P42 infected in African green monkey vero cells assessed as reduction in viral titer; assay type: functional, organism-based; details: Human alphaherpesvirus 1, isolate P42, Vero; in short: as §4
[14] = system: Human alphaherpesvirus 1; test: Antiviral activity against Human herpesvirus 1 F1 infected in African green monkey vero cells assessed as reduction in viral titer; assay type: functional, organism-based; details: Human alphaherpesvirus 1, F1, Vero; in short: as §4
[15] = system: Human alphaherpesvirus 1; test: Antiviral activity against Human herpesvirus 1 isolate P42 infected in African green monkey vero cells assessed as log reduction in viral titer at 50 uM; assay type: functional; in short: as §4
[16] = system: Human alphaherpesvirus 1; test: Antiviral activity against Human herpesvirus 1 isolate P25 infected in African green monkey vero cells assessed as reduction in viral titer at 100 uM; assay type: functional, organism-based; in short: as §4
[17] = system: Human alphaherpesvirus 2; test: Antiviral activity against Human herpesvirus 2 isolate P12 infected in African green monkey CV1 cells assessed as log reduction in viral titer at 12.5 uM; assay type: functional, CV-1
In short: (§5)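 HSV-2 patient-swab isolates were grown as clarified CV-1 supernatants and incubated 1 h with a range of EGCG concentrations (RPMI 1640/1% FCS, pH 7.4). They were titrated on CV-1 cells from 10-fold dilutions by 5-day CPE at 37°C, with Reed-Muench TCID50. IC99 was derived graphically as 99% reduction from zero-drug titre; mean ± SD, three experiments.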

[18] = system: Human alphaherpesvirus 2; test: Antiviral activity against Human herpesvirus 2 isolate P27 infected in African green monkey CV1 cells assessed as log reduction in viral titer at 12.5 uM; assay type: functional, CV-1
In short: (§6)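 HSV-2 (clinical swab isolates or strain 333) was grown in CV-1 cells and used as clarified supernatant. Virus was exposed to graded EGCG for 1 h in RPMI 1640 with 1% FCS, pH 7.4. Tenfold dilutions were titrated on CV-1 cells, three wells each, 5 days at 37°C, scoring CPE. TCID50 was calculated by Reed-Muench. IC99 was read graphically as 99% titer drop from the zero-concentration titer. Mean of three experiments.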

[19] = system: Human alphaherpesvirus 2; test: Antiviral activity against Human herpesvirus 2 isolate P47 infected in African green monkey CV1 cells assessed as log reduction in viral titer at 12.5 uM; assay type: functional, CV-1; in short: as §6
[20] = system: Human alphaherpesvirus 2; test: Antiviral activity against Human herpesvirus 2 isolate P12 infected in African green monkey CV1 cells; assay type: functional, organism-based; details: Human alphaherpesvirus 2, isolate P12, CV-1; in short: as §5
[21] = system: Human alphaherpesvirus 2; test: Antiviral activity against Human herpesvirus 2 isolate P11 infected in African green monkey CV1 cells assessed as log reduction viral titer at 50 uM; assay type: functional, CV-1; in short: as §5
[22] = system: Human alphaherpesvirus 2; test: Antiviral activity against Human herpesvirus 2 isolate P47 infected in African green monkey CV1 cells assessed as log reduction viral titer at 50 uM; assay type: functional, CV-1; in short: as §6
[23] = system: Human alphaherpesvirus 2; test: Antiviral activity against Human herpesvirus 2 strain 333 infected in African green monkey CV1 cells assessed as log reduction viral titer at 12.5 ug/ml; assay type: functional, CV-1; in short: as §6
[24] = system: Human alphaherpesvirus 1; test: Antiviral activity against Human herpesvirus 1 isolate P38 infected in African green monkey vero cells assessed as log reduction in viral titer at 50 uM; assay type: functional; in short: as §4

Q: For O=C(O[C@@H]1Cc2c(O)cc(O)cc2O[C@@H]1c1cc(O)c(O)c(O)c1)c1cc(O)c(O)c(O)c1 [EPIGALOCATECHIN GALLATE], which FC [1] is on record?
A: Its FC is 4.

Q: What about the FC [2] of the same molecule?
A: The FC was 2.

Q: And the FC [3]?
A: The FC was 2.

Q: What about the FC [4] of the same molecule?
A: Its FC is 2.

Q: And the FC [5]?
A: The FC was 2.

Q: What about the FC [6] of the same molecule?
A: The FC was 3.

Q: What about the FC [7] of the same molecule?
A: The FC was 3.

Q: What about the FC [8] of the same molecule?
A: Its FC is 2.

Q: And the FC [9]?
A: The FC was 3.

Q: What about the FC [10] of the same molecule?
A: The FC was 3.

Q: What about the Activity [11] of the same molecule?
A: The Activity was “Active”.

Q: And the IC99 [12]?
A: The IC99 was 48.2 µM.

Q: And the IC99 [13]?
A: Its IC99 is 49.1 µM.

Q: And the IC99 [14]?
A: Its IC99 is 72.3 µM.

Q: What about the FC [15] of the same molecule?
A: Its FC is 2.

Q: And the Activity [16]?
A: The Activity was “Active”.

Q: And the FC [17]?
A: The FC was “>=2”.

Q: What about the FC [18] of the same molecule?
A: The FC was “>=2”.

Q: What about the FC [19] of the same molecule?
A: The FC was “>=2”.

Q: What about the IC99 [20] of the same molecule?
A: Its IC99 is 12.5 µM.

Q: And the FC [21]?
A: Its FC is >4.

Q: And the FC [22]?
A: Its FC is >4.

Q: And the FC [23]?
A: The FC was 0.56.

Q: And the FC [24]?
A: Its FC is 2.
